In the library only some 1.9% were active in any assay of this set; here they are far more common.
bovine MsrA act – bovine MsrA enzyme activators, primary screen, biochemical, absorbance, HTS | Methionine sulfoxide reductase A (Bos taurus) | purified bovine MsrA, absorbance read-out | activation, % at 10.6 µM | hit rate 0.3% among 360,000 | AID 602163, 2012; in the data active = activation above about 7.5%;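 note: 0% = vehicle and 100% = reference activator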
N-glyco inh – increase of ERlucT glycosylation luciferase signal, primary screen, N-linked glycosylation inhibitor project, D54 ERlucT cells, luminescence, set 2. D54 ERlucT glycosylation luciferase reporter, 24 h; percent of 100 nM tunicamycin response. reporter increase, % at 12.5 µM. hit rate 0.23% among 360,000. AID 588692, 2011;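 active = mean luciferase reporter signal, scaled so untreated is 0 and the glycosylation-blocking control 100, at or above a set limit in every replicate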;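 note: luciferase carries N-glycosylation sites so blocking glycosylation raises the light; 0% = median of neutral control wells and 100% = median of 100 nM tunicamycin wells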
Vif imaging – HIV Vif self-association inhibitors, primary screen, imaging, HEK293T, single point; HEK293T cells, Vif self-association by quenched fluorescence, 24 h; inhibition, % at 7.49 µM; hit rate 0.35% among 340,000; in the data active = inhibition above about 50%, passing the limit was not always enough
MsrA inh – bovine MsrA enzyme inhibitors, primary screen, biochemical, absorbance, HTS; AID 651718, 2012; hit rate 0.75% among 360,000; purified bovine MsrA, absorbance read-out; inhibition, % at 15.5 µM; in the data active = inhibition above about 4.5%;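 note: 0% = vehicle wells with enzyme and 100% = reference inhibitor wells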
UCH37 DUB inh – inhibitors of human UCH37 deubiquitinase, primary screen, biochemical, Ub-AMC cleavage, fluorescence; purified proteasome/UCH37; hit rate 0.33% among 330,000; inhibition, % (no concentration beside the values);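 active = mean inhibition over replicate wells above about 20%, limit read from the data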;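 note: 0% = compound-free wells with enzyme and 100% = wells lacking proteasome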
Target sequence (Q9Y5K5 whole entry, looked up): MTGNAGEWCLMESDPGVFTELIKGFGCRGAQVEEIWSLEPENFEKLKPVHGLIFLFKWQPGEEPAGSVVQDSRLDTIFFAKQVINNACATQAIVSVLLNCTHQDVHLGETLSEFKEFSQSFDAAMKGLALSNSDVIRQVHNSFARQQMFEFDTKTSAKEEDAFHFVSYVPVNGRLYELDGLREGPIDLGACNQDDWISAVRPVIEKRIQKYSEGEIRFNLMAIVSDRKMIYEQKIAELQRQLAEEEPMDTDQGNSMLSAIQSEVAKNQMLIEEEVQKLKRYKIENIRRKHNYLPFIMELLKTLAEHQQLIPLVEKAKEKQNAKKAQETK
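Material: human UCH37 enzyme supplied as purified proteasome complex / Amount: 0.15 nM proteasome as dispensed / Buffer or medium: pH 7.4 Tris-HCl (50 mM) with ovalbumin, ATP-MgCl2, DTT / Times: preincubation 30 min, reaction 25 min, room temperature / Technique: AMC fluorescence from Ub-AMC cleavage, excitation 355 nm, emission 460 nm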
aDG glyco act – activators of alpha-DG glycosylation, primary screen, uHTS, Pro5-aDG cells, AlphaScreen; alpha-DG glycosylation AlphaScreen (IIH6); 0% Pro5, 100% B10-LARGE cell signal; activation, % at 10 µM; hit rate 0.22% among 360,000; AID 624168, 2012;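 active = activation of at least 8% versus controls, or a plate z-score of at least 8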;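 note: Pro5 are CHO cells carrying HIG-tagged alpha-DG that lacks glycosylation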
The depositor's hits bear a star.

Results for Cc1ccc(C)c(NC(=O)CCC(=O)NN=Cc2cccnc2)c1 ?
UCH37 DUB inh: 7

Results for Cc1cc2c(nc1C)CCCN2C[C@@H](C)ON=C1[C@H]2CCn3c(=O)n(-c4ccccc4)c(=O)n3[C@H]2[C@H](O)[C@@H]2O[C@H]12 ?
UCH37 DUB inh: -117

How did COc1cc(NC(=O)c2cccs2)c(C(=O)OCC(=O)NC(=O)NC(C)(C)C)cc1OC do in these assays?
bovine MsrA act: -3; N-glyco inh: 3; MsrA inh: -1; UCH37 DUB inh: -20; aDG glyco act: 0

Results for CCc1ccc2[nH]c(=O)c(CN(Cc3ccc(F)cc3)C(c3nnnn3CCN3CCOCC3)C(C)C)cc2c1 (stereo unspecified) ?
bovine MsrA act: 8.6*; N-glyco inh: 1; Vif imaging: -5; UCH37 DUB inh: -3; aDG glyco act: 0

Results for O=C(NN=Cc1ccc(OC(=O)c2ccccc2Cl)cc1)c1cc(O)cc(O)c1 ?
UCH37 DUB inh: 22*

How did CCOc1ccc2c(C)c(C(=O)O)oc2c1OCC do in these assays?
bovine MsrA act: -7; N-glyco inh: 2; Vif imaging: 55*; MsrA inh: -1; UCH37 DUB inh: -3; aDG glyco act: 0

Results for C[C@H](NC(=O)c1nc[nH]c1C(=O)NC(c1ccccc1)c1ccccc1)C(=O)OCc1ccccc1 ?
bovine MsrA act: -2; N-glyco inh: 4; Vif imaging: 0; MsrA inh: 0; UCH37 DUB inh: 4; aDG glyco act: 0

How did Cc1ccc(C(=O)NN=Cc2ccc(N3CCOCC3)cc2)c(C)c1 do in these assays?
UCH37 DUB inh: -15

How did CCNc1nc(NCC)n2c(SCC(=O)O)nnc2n1 do in these assays?
bovine MsrA act: 4; N-glyco inh: -2; Vif imaging: -6; MsrA inh: 0; UCH37 DUB inh: 34*; aDG glyco act: 0

How did CN(C)c1ccc(-n2cccc2/C=C/[N+](=O)[O-])cc1 do in these assays?
bovine MsrA act: 0; N-glyco inh: 64*; Vif imaging: -2; MsrA inh: 0; aDG glyco act: 0

How did CCC(=NNC(=O)c1ccc2c(c1)OCO2)C12CC3CC(CC(C3)C1)C2 do in these assays?
UCH37 DUB inh: 1

How did O=C(NCC1CCCO1)c1cc(-c2ccccc2)on1 (stereo unspecified) do in these assays?
bovine MsrA act: -2; N-glyco inh: 34*; Vif imaging: 3; MsrA inh: 0; UCH37 DUB inh: 3; aDG glyco act: 0

What do the screens show for `O=c1[nH]c2ccc(Cl)cc2c(=O)n1Cc1ccco1`?
bovine MsrA act: -4; N-glyco inh: 1; Vif imaging: -5; MsrA inh: -1; UCH37 DUB inh: 0; aDG glyco act: 0

How did Cc1nc(-c2coc3cc(C)c(N=O)c(O)c3c2=NN)cs1 do in these assays?
UCH37 DUB inh: 7

Results for Nc1nonc1-n1nnc(C(=O)NN=Cc2ccccc2Cl)c1CSc1ccccc1 ?
UCH37 DUB inh: 4

What do the screens show for `CCCCNC(=S)N/N=C/c1ccc(C#N)cc1`?
bovine MsrA act: -2; N-glyco inh: -4; Vif imaging: 2; MsrA inh: 4.7*; aDG glyco act: 0

How did CCN(CC)c1ccc(C=NOC(C)C(=O)Nc2ccc(C)cc2)cc1 (stereo unspecified) do in these assays?
UCH37 DUB inh: -10

Results for COc1ccc(-c2nnc(SCc3nc4ccccc4c(=O)[nH]3)o2)cc1 ?
bovine MsrA act: -5; N-glyco inh: -2; Vif imaging: 52*; MsrA inh: -1; UCH37 DUB inh: -1; aDG glyco act: 0

Results for CCOC(=O)C(=NNc1ncnc2ccccc12)c1ccc(C)cc1 ?
UCH37 DUB inh: 4

What do the screens show for `Cc1cc(C(=O)Nc2c(F)c(F)c(F)c(F)c2F)n(-c2ccccc2)n1`?
bovine MsrA act: -2; N-glyco inh: 0; Vif imaging: 73*; MsrA inh: -1; UCH37 DUB inh: 4; aDG glyco act: 0

Results for C=C(C)CNC(=S)N=c1scc(C)n1CC ?
UCH37 DUB inh: 5

Results for CCC(=O)NN=Cc1ccc(-c2ccc(Cl)cc2)o1 ?
UCH37 DUB inh: 0

How did N#Cc1cc(-c2ccccc2)oc1NC(=O)c1ccco1 do in these assays?
bovine MsrA act: -3; N-glyco inh: 2; Vif imaging: 3; MsrA inh: 4.6*; UCH37 DUB inh: 9; aDG glyco act: 0

What do the screens show for `Cc1cc(C)cc(N=C2NC(=O)CS2)c1`?
bovine MsrA act: -3; N-glyco inh: -2; Vif imaging: -6; MsrA inh: 0; UCH37 DUB inh: 6; aDG glyco act: 0

How did O=C(Nc1ccc(OC(F)(F)F)cc1)Nc1cccc([N+](=O)[O-])c1 do in these assays?
bovine MsrA act: -3; N-glyco inh: -12; Vif imaging: -20; MsrA inh: 1; UCH37 DUB inh: 31*; aDG glyco act: -1

What do the screens show for `O=C(Nc1ccc(NC(=S)NC(=O)c2ccco2)cc1)c1ccc(Br)cc1`?
bovine MsrA act: 0; N-glyco inh: 0; Vif imaging: 53*; MsrA inh: 1; aDG glyco act: 0

Results for CN(C)CCC=C1c2ccccc2CCc2ccccc21 ?
bovine MsrA act: -1; N-glyco inh: 6; Vif imaging: 3; MsrA inh: 1; UCH37 DUB inh: 22*; aDG glyco act: 0

Results for COc1ccc(/C=N/n2c(-c3ccc(C)cc3)n[nH]c2=S)cc1OC ?
bovine MsrA act: 0; N-glyco inh: 3; Vif imaging: 99*; MsrA inh: 1; aDG glyco act: 0

Results for CCOC(=O)SC1=N/C(=C\c2ccc(N(C)C)cc2)C(=O)S1 ?
bovine MsrA act: 1; N-glyco inh: 2; MsrA inh: 1; UCH37 DUB inh: 3; aDG glyco act: 1

Results for Cc1nn(CC(=O)NC(=O)c2ccccc2)c(C)c1[N+](=O)[O-] ?
bovine MsrA act: -12; N-glyco inh: 2; Vif imaging: 54*; MsrA inh: 1; UCH37 DUB inh: 6; aDG glyco act: 0
